Data on 22 molecules can be found in ChEMBL document CHEMBL1143062, “Identification of natural-product-derived inhibitors of 5-lipoxygenase activity by ligand-based virtual screening” (J Med Chem, 2007).

Test [1] has as its target T1, Polyunsaturated fatty acid 5-lipoxygenase (Homo sapiens, UniProt P09917).
T1 sequence (P09917 whole entry): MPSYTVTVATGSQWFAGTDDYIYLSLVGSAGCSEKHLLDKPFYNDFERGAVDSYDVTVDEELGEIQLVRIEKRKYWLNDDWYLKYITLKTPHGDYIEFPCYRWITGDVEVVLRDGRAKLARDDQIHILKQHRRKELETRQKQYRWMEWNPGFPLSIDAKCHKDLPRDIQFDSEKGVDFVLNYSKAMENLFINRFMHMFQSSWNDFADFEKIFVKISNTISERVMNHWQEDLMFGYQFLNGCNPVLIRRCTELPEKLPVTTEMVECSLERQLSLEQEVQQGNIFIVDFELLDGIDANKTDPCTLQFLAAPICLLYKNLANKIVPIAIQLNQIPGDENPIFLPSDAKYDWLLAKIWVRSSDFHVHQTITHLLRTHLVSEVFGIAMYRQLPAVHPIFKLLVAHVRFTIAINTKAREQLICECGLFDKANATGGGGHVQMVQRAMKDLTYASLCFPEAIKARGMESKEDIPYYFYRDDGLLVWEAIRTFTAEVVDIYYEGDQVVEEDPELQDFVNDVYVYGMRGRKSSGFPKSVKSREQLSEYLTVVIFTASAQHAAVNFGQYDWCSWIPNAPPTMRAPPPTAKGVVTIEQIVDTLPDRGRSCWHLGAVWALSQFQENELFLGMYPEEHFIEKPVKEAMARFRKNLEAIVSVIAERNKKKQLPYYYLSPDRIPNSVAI
Briefly: Inhibition of 5-LO activity in ionophore A23187 and arachidonic-stimulated human intact PMNL. Type of test: functional. The procedure, abridged: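 Freshly isolated human PMNL from healthy-donor leukocyte concentrates (dextran sedimentation, Nycoprep, hypotonic erythrocyte lysis), 5 × 10^6 cells/mL in PBS pH 7.4 with 1 mg/mL glucose and 1 mM CaCl2. 5-LO products analysed by HPLC; n ≥ 3, mean ± SEM.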

The target in test [2] is T1, Polyunsaturated fatty acid 5-lipoxygenase. Briefly: Inhibition of partially purified human 5-LO expressed in Escherichia coli. Put shortly: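 Recombinant 5-LO from E. coli MV1190 (pT3-5LO, expressed at 27 °C), partially purified by ammonium sulfate precipitation and ATP-agarose chromatography of the S100 fraction. 0.5 µg protein in PBS pH 7.4 with 1 mM EDTA and 1 mM ATP, compound 5-10 min at 4 °C. Started with 2 mM CaCl2 and 20 µM arachidonic acid, 10 min at 37 °C, methanol stop. HPLC product analysis as remaining activity; n ≥ 3, mean ± SEM.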

For test [3], the target named is T2, Polyunsaturated fatty acid 5-lipoxygenase (Homo sapiens) (UniProt P09917).
T2 sequence (whole entry): T1 sequence (P09917 whole entry)
Nature of the test: Inhibition of partially purified human 5-LO expressed in Escherichia coli assessed as remaining 5-LO activity at 1 uM; values are per cent of control.

Test [4] has as its target T2, Polyunsaturated fatty acid 5-lipoxygenase (Homo sapiens). Nature of the test: Inhibition of partially purified human 5-LO expressed in Escherichia coli assessed as remaining 5-LO activity at 10 uM; values are per cent of control.

With `CSc1cccc(NC(=O)Nc2nc3c(s2)CC2(C)CCC4C(C)C(=O)OC4C2C3C)c1` (stereo unspecified), the IC50 in test [1] was determined as 4 µM; in test [2] it was 1 µM. For the same molecule, the residual activity is 55% in test [3] and 67% in test [4].

With `COc1cc(C)c2c(c1C)CC(C(C)C(=O)NCc1cccs1)CC2` (stereo unspecified), the IC50 is 8 µM in test [1] and greater than 10 µM in test [2]. The residual activity in test [3] and in test [4] was 64% in each case.

As to `COc1cc(C)c2c(c1C)CC(C(C)C(=O)Nc1nccs1)CC2` (stereo unspecified), the figures for the residual activity in test [3] and in test [4] were 73% and 56%, respectively.

With `COc1cc(C)c2c(c1C)CC(C(C)C(=O)NCc1ccco1)CC2` (stereo unspecified), the IC50 in test [1] is greater than 10 µM; in test [2], 0.9 µM. The values for the residual activity in test [3] and in test [4] were 47% and 41%, respectively.

For `CCCOc1cc(C)c2c(c1C)CC(C(C)C(=O)Nc1nccs1)CC2` (stereo unspecified), the IC50 in test [1] is 0.8 µM; in test [2], 1 µM. Besides, the residual activity was 50% in test [3] and 36% in test [4].

In the case of `COc1cc(C)c2c(c1C)CC(C(C)C(=O)Nc1ccccn1)CC2` (stereo unspecified), the IC50 was found to be 5 µM in test [1] and 0.8 µM in test [2]. In addition, the residual activity in test [3] was found to be 54%; in test [4] it was 42%.

Take `Cc1cc(OCCN2CCOCC2)c(C)c2c1CCC(C(C)C(=O)Nc1nccs1)C2` (stereo unspecified): the residual activity in test [3] worked out at 74%; in test [4] it was 62%.

On to `CC1C(=O)OC2C1CCC1(C)Cc3sc(NC(=O)c4ccc5c(c4)OCO5)nc3C(C)C21` (stereo unspecified), for which the figures for the IC50 in test [1] and in test [2] were 2 µM and greater than 10 µM, respectively. The results for the residual activity in test [3] and in test [4] were 67% and 96%, respectively.

Consider `CCCOc1cc(C)c2c(c1C)CC(C(C)C(=O)Nc1ccccn1)CC2` (stereo unspecified), for which the IC50 in test [1] stood at 0.9 µM; in test [2], 6 µM.

Take `CC1C(=O)OC2C1CCC1(C)Cc3sc(NC(=O)Nc4ccc(F)cc4F)nc3C(C)C21` (stereo unspecified): the IC50 in test [1] was 7 µM; in test [2], 0.6 µM. Moreover, the figures for the residual activity in test [3] and in test [4] were 46% and 52%, respectively.

Turning to `Cc1cc(OCCN(C)C)c(C)c2c1CCC(C(C)C(=O)Nc1nccs1)C2` (stereo unspecified), the figures for the IC50 in test [1] and in test [2] were greater than 10 µM and 1 µM, respectively. The residual activity in test [3] came out at 55%; in test [4] it was 65%.

For `Cc1nnsc1C(=O)Nc1nc2c(s1)CC1(C)CCC3C(C)C(=O)OC3C1C2C` (stereo unspecified), the IC50 is 10 µM in test [1] and greater than 10 µM in test [2]. Also, the results for the residual activity in test [3] and in test [4] were 87% and 88%, respectively.

Regarding `CC1C(=O)OC2C1CCC1(C)Cc3sc(NC(=O)NCc4ccccc4)nc3C(C)C21` (stereo unspecified), the IC50 in test [1] was 3 µM; in test [2] it was greater than 10 µM. Further, the residual activity in test [3] was found to be 78%; in test [4] it was 54%.

For `CCCOc1cc(C)c2c(c1C)CC(C(C)C(=O)NCc1cccs1)CC2` (stereo unspecified), the half-inhibitory concentration (IC50) in test [1] was 8 µM; in test [2] it was 3 µM.

On to `COc1cc(C)c2c(c1C)CC(C(C)C(=O)NC(C)(C)C)CC2` (stereo unspecified), for which the IC50 in test [1] is greater than 10 µM; in test [2], 4 µM. Also, the residual activity in test [3] amounted to 55%; in test [4], 42%.

Turning to `COc1ccc(C(=O)Nc2nc3c(s2)CC2(C)CCC4C(C)C(=O)OC4C2C3C)cc1` (stereo unspecified), the IC50 in test [1] is 6 µM; in test [2], greater than 10 µM. For the same molecule, the residual activity in test [3] is 57%; in test [4] it was 78%.

Consider `CC1C(=O)OC2C1CCC1(C)Cc3sc(NC(=O)C4CCCC4)nc3C(C)C21` (stereo unspecified), for which the half-maximal inhibitory concentration (IC50) in test [1] was 8 µM; in test [2], 10 µM. In addition, the results for the residual activity in test [3] and in test [4] were 66% and 52%, respectively.

Turning to `COc1cc(C(=O)Nc2nc3c(s2)C[C@]2(C)CC[C@@H]4[C@H](OC(=O)[C@H]4C)[C@H]2[C@@H]3C)cc(OC)c1OC`, the IC50 is 0.9 µM in test [1] and greater than 10 µM in test [2]. The residual activity was found to be 65% in test [3] and 60% in test [4].

`COc1ccccc1CC(=O)Nc1nc2c(s1)CC1(C)CCC3C(C)C(=O)OC3C1C2C` (stereo unspecified): the half-maximal inhibitory concentration (IC50) in test [1] is 4 µM; in test [2] it was greater than 10 µM. For the same molecule, the residual activity in test [3] is 87%; in test [4], 86%.

`CCCOc1cc(C)c2c(c1C)CC(C(C)C(=O)Nc1ncc(C)s1)CC2` (stereo unspecified): the IC50 in test [1] is 1 µM; in test [2], 0.8 µM.

On to `Cc1cc(OCCN(C)C)c(C)c2c1CCC(C(C)C(=O)Nc1ccccn1)C2` (stereo unspecified), for which the residual activity is 56% in test [3] and 73% in test [4].

Regarding `COCCOc1cc(C)c2c(c1C)CC(C(C)C(=O)NC1CCCC1)CC2` (stereo unspecified), the IC50 in test [1] and in test [2] was greater than 10 µM each time. The residual activity in test [3] is 67%; in test [4] it was 56%.
